From ChEMBL document CHEMBL1212775, “A novel class of meso-tetrakis-porphyrin derivatives exhibits potent activities against hepatitis C virus genotype 1b replicons in vitro” (Antimicrob Agents Chemother, 2010)
Activity calls are given as the source filed them. The calls are words filed in the database; no cut-off is given here.

Columns and labels:
Hepatitis C virus [1] = assay: Antiviral activity against Hepatitis C virus genotype 1b Con1 infected in human Huh-luc/neo-ET replicon cells assessed as reduction of replicon luciferase signal after 72 hrs by luciferase reporter assay; format: functional, organism-based, Hepacivirus hominis
Method in brief: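 Replicon cells grown without G418, seeded at 5 × 10^3 per well, treated next day in duplicate with serial dilutions (DMSO control) at 37°C for 72 h. After a PBS wash, cells lysed in ice-cold passive lysis reagent and firefly luciferase RLU read as percent of compound-free control. EC50 by nonlinear regression of the dose-effect curve.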

Hepatitis B virus = assay: Antiviral activity against Hepatitis B virus infected in human 2.2.15 cells assessed as reduction of […] after 72 hrs by southern DNA hybridization method; format: functional, organism-based; details: HepG2 2.2.15, 72 h
[2] = tested on: Human immunodeficiency virus 1; assay: Antiviral activity against Human immunodeficiency virus 1 3B virus infected in human MT2 cells assessed as inhibition of virus-induced cytopathic effect by colorimetry; format: functional, organism-based
Method in brief: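 MT-2 cells, 1 × 10^3 per well in triplicate, infected with HIV-1 IIIB at 0.1 TCID50/cell and cultured with compounds. Viral CPE quantified by MTT colorimetry after 5 days to estimate EC50.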

MT2 = assay: Cytotoxicity against human MT2 cells after 5 days by colorimetry; format: cell-based; details: MT2, 120 h
Method in brief: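 Uninfected MT-2 cells coincubated with compounds for 5 days. Cytotoxicity by colorimetric quantitation.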

[3] = Cytotoxicity against human HuH7 cells by luminescence based cell viability assay; parameters: species or system Huh-7
Method in brief: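 Exponentially growing Huh-7 cells seeded at 1 × 10^4 per well and incubated with compounds for 3 days. Viability read by CellTiter-Glo luminescence, used for dark compounds that interfere with methylene blue absorbance at 595 nm. CC50 derived.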

CCRF-CEM = assay: Mitochondrial DNA toxicity in human CEM cells; format: cell-based
Method in brief: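 CEM cell lysates slot-blotted and hybridized with an mtDNA-specific probe, then reprobed with an Alu probe as internal control. Bands quantified by autoradiography and densitometry.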

Hepatitis C virus [4] = assay: Antiviral activity against Hepatitis C virus genotype 1b Con1 infected in human Huh-luc/neo-ET replicon cells assessed as reduction of replicon luciferase signal after 72 hrs by luciferase reporter assay in presence of 0% fetal bovine serum; format: functional, organism-based, Hepacivirus hominis
Method in brief: (§1)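 Huh-luc/neo-ET cells without G418, incubated with serially diluted compounds in medium containing 5%, 10%, 20% or 40% (vol/vol) FBS. Firefly luciferase read after 72 h. EC50 from dose-effect curves. The 0% value is a theoretical EC50 extrapolated from the plot of EC50 versus serum level. Means ± SD of three independent experiments.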

Hepatitis C virus [5] = assay: Antiviral activity against Hepatitis C virus genotype 1b Con1 infected in human Huh-luc/neo-ET replicon cells assessed as reduction of replicon luciferase signal after 72 hrs by luciferase reporter assay in presence of 5% fetal bovine serum; format: functional, organism-based, Hepacivirus hominis; method in brief: as §1
Hepatitis C virus [6] = assay: Antiviral activity against Hepatitis C virus genotype 1b Con1 infected in human Huh-luc/neo-ET replicon cells assessed as reduction of replicon luciferase signal after 72 hrs by luciferase reporter assay in presence of 10% fetal bovine serum; format: functional, organism-based, Hepacivirus hominis; method in brief: as §1
Hepatitis C virus [7] = assay: Antiviral activity against Hepatitis C virus genotype 1b Con1 infected in human Huh-luc/neo-ET replicon cells assessed as reduction of replicon luciferase signal after 72 hrs by luciferase reporter assay in presence of 20% fetal bovine serum; format: functional, organism-based, Hepacivirus hominis; method in brief: as §1
Hepatitis C virus [8] = assay: Antiviral activity against Hepatitis C virus genotype 1b Con1 infected in human Huh-luc/neo-ET replicon cells assessed as inhibition of virus-induced cytopathic effect after 48 hrs by luciferase reporter assay; format: functional, organism-based, Hepacivirus hominis
Method in brief: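 Huh-luc/neo-ET cells seeded at 1 × 10^5 per well and treated with DMSO or serially diluted compound up to 250 nM. Harvested at 24 or 48 h. Luciferase run in triplicate and RLU normalized to total protein (Bradford), expressed as percent of mock control. Three independent repeats averaged.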

Hepatitis C virus [9] = assay: Antiviral activity against Hepatitis C virus genotype 1b Con1 infected in human Huh-luc/neo-ET replicon cells assessed as reduction in viral RNA level after 72 hrs by RT-PCR; format: functional, organism-based, Hepacivirus hominis
Method in brief: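 Cells seeded at 1 × 10^5 per well and treated with DMSO or compound up to 250 nM for 24, 48 or 72 h. Total RNA diluted to 50 ng/μl. Replicon RNA (5′ UTR) measured in triplicate by one-step qRT-PCR, normalized to β-actin mRNA, and expressed as percent of mock control. Three independent repeats.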

Hepatitis C virus [10] = assay: Antiviral activity against blasticidin resistant Hepatitis C virus genotype 1b Con1 replicon infected in human HuH7 cells assessed as reduction in viral RNA level by RT-PCR; format: functional, organism-based, Hepacivirus hominis; details: Con1, Huh-7
Hepatitis C virus [11] = assay: Antiviral activity against Hepatitis C virus genotype 2a JFH1 infected in human YSGR-JFH replicon cells assessed as inhibition of virus RNA level after 72 hrs by quantitative RT-PCR; format: functional, organism-based, Hepacivirus hominis; details: subtype 2a JFH1, 72 h
Method in brief: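 YSGR-JFH genotype 2a subgenomic replicon cells (maintained with 400 μg/ml G418), 1 × 10^5 per well, incubated with DMSO, serially varied compound, or IFN-α-2a for 72 h. HCV RNA by qRT-PCR normalized to β-actin, as percent of mock-treated control. Mean ± SD of three independent experiments.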

Cytochrome c = Cytochrome c (Homo sapiens, UniProt P99999); assay: Binding affinity to Cytochrome C
Cytochrome c, sequence (P99999 whole entry): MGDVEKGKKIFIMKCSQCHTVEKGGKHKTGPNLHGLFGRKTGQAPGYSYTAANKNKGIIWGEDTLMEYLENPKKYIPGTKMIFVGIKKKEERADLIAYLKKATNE

Hepatitis C virus [12] = assay: Antiviral activity against Hepatitis C virus genotype 1b Con1 infected in human Huh-luc/neo-ET replicon cells assessed as viral replicon survival dosed at 50 nM incubated for 12 days followed by compound removal and reintroduction of 250 ug/ml G418 measured after 6 days post compound withdrawal; format: functional, Hepacivirus hominis
Method in brief: (§2)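 Huh-luc/neo-ET cells were seeded at 2 × 10^5 per well and kept without G418 for 12 days with DMSO or up to 1 μM drug. Cells were split every 3 days, with medium and drug renewed. Drug was then removed and 250 μg/ml G418 added for 12 more days, sampling at confluence. HCV 5′UTR RNA was measured by one-step qRT-PCR, normalised to β-actin and expressed relative to mock. Viability was read by CellTiter-Glo as % of mock.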

Hepatitis C virus [13] = assay: Antiviral activity against Hepatitis C virus genotype 1b Con1 infected in human Huh-luc/neo-ET replicon cells assessed as viral replicon survival dosed at 100 nM incubated for 12 days followed by compound removal and reintroduction of 250 ug/ml G418 measured after 12 days post compound withdrawal; format: functional, Hepacivirus hominis; method in brief: as §2
Hepatitis C virus [14] = assay: Antiviral activity against Hepatitis C virus genotype 1b Con1 infected in human Huh-luc/neo-ET replicon cells assessed as inhibition of viral rebound dosed at 1 uM incubated for 9 days followed by compound removal and reintroduction of 250 ug/ml G418 measured after 15 days post compound withdrawal; format: functional, organism-based; details: Hepacivirus hominis
Method in brief: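 In a separate run, Huh-luc/neo-ET replicon cells were treated for 9 days without G418. Drug was then withdrawn and cells were kept for a 15-day rebound period under G418 selection. Surviving cells were scored as the fraction of the population that outlasted selection.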

[15] = Cytotoxicity against human Huh-7 cells by luminescence based cell viability assay
Hepatitis C virus [16] = assay: Antiviral activity against Hepatitis C virus genotype 1b Con1 infected in human Huh-luc/neo-ET replicon cells assessed as inhibition of viral RNA level dosed at >300 nM incubated for 12 days measured after 12 days of exposure relative to untreated control

O=C(O)c1cc(C(=O)O)cc(-c2ccc(-c3c4nc(c(-c5ccc(-c6cc(C(=O)O)cc(C(=O)O)c6)cc5)c5ccc([nH]5)c(-c5ccc(-c6cc(C(=O)O)cc(C(=O)O)c6)cc5)c5ccc([nH]5)c(-c5ccc(-c6cc(C(=O)O)cc(C(=O)O)c6)cc5)c5nc3C=C5)C=C4)cc2)c1
EC50 (Hepatitis C virus [1]): 24 nM
EC50 (Hepatitis B virus): > 20 µM
EC50 [2]: 3.67 µM
CC50 (MT2): 18 µM
CC50 [3]: > 50 µM
IC50 (CCRF-CEM): > 50 µM
EC50 (Hepatitis C virus [4]): 6.5 nM
EC50 (Hepatitis C virus [5]): 13 nM
EC50 (Hepatitis C virus [6]): 24 nM
EC50 (Hepatitis C virus [7]): 39 nM
EC50 (Hepatitis C virus [8]): 19.2 nM
inhibition (Hepatitis C virus [8]; Hepacivirus hominis): Dose-dependent effect
EC50 (Hepatitis C virus [9]): 29.2 nM
inhibition (Hepatitis C virus [9]; Hepacivirus hominis): Dose-dependent effect
EC50 (Hepatitis C virus [10]): 14 nM
EC50 (Hepatitis C virus [11]): 1380 nM
Kd (Cytochrome c): 1500 nM
Survival (Hepatitis C virus [12]): 8.5%
Survival (Hepatitis C virus [13]): 0.007%
inhibition (Hepatitis C virus [14]): Active
CC50 [15]: > 50 µM
fold change (FC) (Hepatitis C virus [16]): 4.5
